Test results from ChEMBL document CHEMBL4011636, “Utilization of an Active Site Mutant Receptor for the Identification of Potent and Selective Atypical 5-HT2C Receptor Agonists” (J Med Chem, 2017).

Experiments:
[1] = biological target: T1, 5-hydroxytryptamine receptor 2C (Homo sapiens, UniProt P28335); assay: Agonist activity at recombinant human 5-HT2C receptor expressed in HEK293E cells assessed as induction of intracellular Ca2+ levels after 90 secs by Fluo-4-dye based FLIPR assay; type: functional, cell-based, HEK293
T1 sequence (P28335 whole entry): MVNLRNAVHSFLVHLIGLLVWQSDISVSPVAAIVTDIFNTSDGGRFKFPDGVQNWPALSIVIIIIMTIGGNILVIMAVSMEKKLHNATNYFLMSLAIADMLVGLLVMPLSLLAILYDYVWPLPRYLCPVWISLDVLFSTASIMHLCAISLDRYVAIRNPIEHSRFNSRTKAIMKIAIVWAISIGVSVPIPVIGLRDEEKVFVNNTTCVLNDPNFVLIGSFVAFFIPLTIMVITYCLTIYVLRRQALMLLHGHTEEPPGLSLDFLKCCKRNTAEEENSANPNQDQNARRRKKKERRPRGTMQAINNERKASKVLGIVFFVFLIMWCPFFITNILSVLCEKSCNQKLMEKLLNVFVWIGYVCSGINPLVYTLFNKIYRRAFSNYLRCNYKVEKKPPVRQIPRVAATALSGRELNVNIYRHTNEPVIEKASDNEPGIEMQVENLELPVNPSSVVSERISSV
Method in brief: (§1)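 HEK293E cells stably expressing human receptor (VNV isoform for 5-HT2C; ~400−795 fmol/mg protein), grown in DMEM with 10% dialyzed FBS and G418. Cells plated at 20 000/well in serum-free DMEM overnight at 37 °C, then loaded 1 h at room temperature with 5 μM Fluo-4 in HBSS/25 mM HEPES. Eleven compound concentrations added on FLIPR, Ca2+ signal read for 90 s. EC50 from a four-parameter logistic fit, at least triplicate.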

[2] = biological target: T2, 5-hydroxytryptamine receptor 2C (Homo sapiens) (UniProt P28335); assay: Intrinsic activity at recombinant human 5-HT2C receptor expressed in HEK293E cells assessed as induction of intracellular Ca2+ levels after 90 secs by Fluo-4-dye based FLIPR assay relative to serotonin; type: functional, cell-based; settings: HEK293
T2 sequence (whole entry): T1 sequence (P28335 whole entry)
Method in brief: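 FLIPR Fluo-4 Ca2+ assay in HEK293E cells stably expressing the human receptor (VNV isoform for 5-HT2C), eleven-point concentration series, 90 s read. Response normalized to 3 μM serotonin on the same plate (defined as IA = 1). Intrinsic activity taken from a four-parameter logistic fit.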

[3] = biological target: 5-hydroxytryptamine receptor 2B (Homo sapiens, UniProt P41595); assay: Agonist activity at recombinant human 5-HT2B receptor expressed in HEK293E cells assessed as induction of intracellular Ca2+ levels after 90 secs by Fluo-4-dye based FLIPR assay; type: cell-based, HEK293; method in brief: as §1
[4] = biological target: 5-hydroxytryptamine receptor 2A (Homo sapiens, UniProt P28223); assay: Agonist activity at recombinant human 5-HT2A receptor expressed in HEK293E cells assessed as induction of intracellular Ca2+ levels after 90 secs by Fluo-4-dye based FLIPR assay; type: cell-based, HEK293; method in brief: as §1
[5] = Metabolic stability in rat liver microsomes assessed as parent compound remaining at […] after 10 mins; type: ADME, microsome; settings: read-out: Stability
[6] = Metabolic stability in human liver microsomes assessed as parent compound remaining at […] after 10 mins; type: ADME, microsome; settings: read-out: Stability

Sequence of 5-hydroxytryptamine receptor 2A (P28223 whole entry): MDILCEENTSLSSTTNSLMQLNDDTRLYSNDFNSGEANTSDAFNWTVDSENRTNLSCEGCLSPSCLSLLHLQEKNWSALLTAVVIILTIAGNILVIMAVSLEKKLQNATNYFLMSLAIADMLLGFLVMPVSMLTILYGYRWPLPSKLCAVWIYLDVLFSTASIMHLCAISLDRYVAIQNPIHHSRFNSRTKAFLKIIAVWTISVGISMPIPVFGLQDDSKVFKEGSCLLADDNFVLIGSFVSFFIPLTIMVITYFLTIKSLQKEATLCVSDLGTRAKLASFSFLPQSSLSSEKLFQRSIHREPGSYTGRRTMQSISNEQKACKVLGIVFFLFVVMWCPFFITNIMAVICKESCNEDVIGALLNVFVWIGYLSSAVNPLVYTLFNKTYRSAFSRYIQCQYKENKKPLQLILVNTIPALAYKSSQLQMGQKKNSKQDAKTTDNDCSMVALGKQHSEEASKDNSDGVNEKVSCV
Sequence of 5-hydroxytryptamine receptor 2B (P41595 whole entry): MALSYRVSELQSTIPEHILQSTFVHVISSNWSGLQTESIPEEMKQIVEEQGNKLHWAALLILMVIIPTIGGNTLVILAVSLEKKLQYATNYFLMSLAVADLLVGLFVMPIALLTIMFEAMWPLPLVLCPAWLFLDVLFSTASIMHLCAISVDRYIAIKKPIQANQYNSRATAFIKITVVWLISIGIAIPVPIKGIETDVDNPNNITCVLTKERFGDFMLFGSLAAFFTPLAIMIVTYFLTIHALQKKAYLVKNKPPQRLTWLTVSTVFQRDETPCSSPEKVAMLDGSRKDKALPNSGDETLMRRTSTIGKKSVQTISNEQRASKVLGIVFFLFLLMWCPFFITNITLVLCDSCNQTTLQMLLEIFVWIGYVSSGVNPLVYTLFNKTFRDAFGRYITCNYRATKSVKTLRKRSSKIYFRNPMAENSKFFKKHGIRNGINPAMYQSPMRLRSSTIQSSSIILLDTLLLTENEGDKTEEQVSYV

| SMILES | EC50 [1] [µM] | Intrinsic activity [2] | EC50 [3] [µM] | EC50 [4] [µM] | remaining at 10 min [5] [%] | remaining at 10 min [6] [%] |
| --- | --- | --- | --- | --- | --- | --- |
| O=C(c1csc(-c2ccc(Cl)cc2Cl)n1)N1CCOCC1 | > 10 | – | > 10 | > 10 | – | – |
| CCn1nc(-c2cccc3ccccc23)cc1-c1cncn1C | 3.85 to 4.39 | 0.2 | > 10 | > 10 | – | – |
| O=C(c1cnc(-c2cccc(Cl)c2Cl)s1)N1CCOCC1 | > 10 | – | > 10 | > 10 | – | – |
| O=C(c1csc(-c2cccnc2)n1)N1CCOCC1 | > 10 | – | > 10 | > 10 | – | – |
| CCn1nc(-c2cccc3ccccc23)cc1-c1ncccn1 | 1.7 to 1.9 | 0.4 | > 5 | > 5 | – | – |
| Cc1nc(-c2cccc3ccccc23)sc1C(=O)N(C)CCc1cccnc1 | 0.038 to 0.039 | 0.7 | > 10 | > 10 | 1 | < 1 |
| CCn1nc(-c2cccc3ccccc23)cc1-c1ncnn1C | 0.19 to 0.616 | 0.7 | > 10 | > 10 | – | 4 |
| Cc1nc(-c2cccc3ccccc23)sc1C(=O)N(C)C | 0.059 to 0.072 | 1 | > 10 | > 10 | – | – |
| O=C(c1csc(-c2cccc(F)c2Cl)n1)N1CCOCC1 | > 10 | – | > 10 | > 10 | – | – |
| Cc1nc(-c2cccc(Cl)c2Cl)sc1C(=O)N1CCOCC1 | > 10 | – | > 10 | > 10 | – | – |
| CCn1nc(-c2cccc3ccccc23)cc1-c1nccn1C | 0.027 to 0.037 | 0.8 | > 10 | > 10 | – | 5 |
| CCn1nc(-c2cccc3ccccc23)cc1-c1cccnn1 | 0.015 | 1.2 | > 10 | 0.884 | – | 17 |
| CCn1nc(-c2cccc3ccccc23)cc1-c1nnnn1C | 0.45 | 0.6 | > 5 | 1.8 to 2.5 | – | 4 |
| CCn1nc(-c2cccc3cnccc23)cc1-c1cccnn1 | 1.6 | 0.7 | > 5 | > 5 | – | – |
| CCn1nc(-c2cccc3ccncc23)cc1-c1cccnn1 | 0.013 to 0.043 | 0.7 | > 10 | > 10 | – | 16 |
| Cc1nc(-c2cccc3ccccc23)sc1C(=O)N(C)Cc1ccn(C)n1 | 0.013 to 0.019 | 1 | > 10 | > 10 | – | – |
| CCn1nc(-c2ccnc3ccccc23)cc1-c1cccnn1 | 0.315 to 0.396 | 0.6 | > 10 | > 10 | – | – |
| CCn1nc(-c2cccc3ccncc23)cc1-c1ccc(N)nn1 | 0.007 | 1.1 | > 5 | > 10 | – | – |
| COCCNC(=O)c1sc(-c2cccc3ccccc23)nc1C | > 10 | – | > 10 | > 10 | – | – |
| Cn1nc(-c2cccc3ccccc23)cc1-c1cccnn1 | 0.025 to 0.04 | 1.2 | > 10 | > 5 | – | 12 |
| CCn1nc(-c2cccc3ncccc23)cc1-c1cccnn1 | 4.53 to 4.73 | 0.3 | > 10 | > 10 | – | – |
| CCn1nc(-c2cncc3ccccc23)cc1-c1cccnn1 | 0.53 | 0.7 | > 10 | > 10 | – | – |
| CCn1nc(-c2cccc3ccccc23)cc1-c1ccccn1 | 0.576 to 0.613 | 0.8 | > 5 | > 5 | – | – |
| Cc1nc(-c2cccc3ccccc23)sc1C(=O)N(CCO)C(C)C | > 10 | – | > 10 | > 10 | 7 | 28 |
| Cn1ccnc1-c1cc(-c2cccc3ccccc23)nn1C | 0.058 to 0.088 | 0.9 | > 10 | 0.093 to 0.126 | – | 15 |
| CCn1nc(-c2cccc3ccccc23)cc1-c1ccnn1C | 3.46 to 5 | 0.3 | > 10 | > 10 | – | – |
| CCn1nc(-c2nccc3ccccc23)cc1-c1cccnn1 | 0.291 to 0.518 | 0.8 | > 10 | > 10 | – | – |
| Cc1nc(-c2cccc3ccccc23)sc1C(N)=O | > 10 | – | > 10 | > 10 | – | – |

Next, values leading:

| EC50 [1] [µM] | Intrinsic activity [2] | EC50 [3] [µM] | EC50 [4] [µM] | remaining at 10 min [5] [%] | remaining at 10 min [6] [%] | SMILES |
| --- | --- | --- | --- | --- | --- | --- |
| 1.04 | 0.4 | > 10 | > 10 | – | – | Cc1nc(-c2cccc3ccccc23)sc1C(=O)N1CCNCC1 |
| 0.047 to 0.119 | 0.8 | > 10 | > 10 | 23 | 66 | Cc1sc(-c2cccc3ccccc23)cc1C(=O)N1CCC(CO)CC1 |
| 0.32 to 0.733 | 0.5 | > 10 | > 10 | – | – | O=C(c1csc(-c2cccc(Cl)c2Cl)n1)N1CCCOCC1 |
| 0.041 to 0.045 | 1 | > 10 | > 10 | 57 | 76 | Cn1cc(-c2cccc3ccccc23)cc1C(=O)N1CCC(CO)CC1 |
| 1.03 to 2 | 0.7 | > 10 | > 10 | – | – | Cc1cc(-c2cccc3ccccc23)oc1C(=O)N1CCC(CO)CC1 |
| 0.729 to 1.62 | 0.6 | > 10 | > 10 | – | – | O=C(c1nc(-c2cccc3ccccc23)cs1)N1CCOCC1 |
| 0.02 | 1 | > 10 | > 5 | 20 | 87 | Cc1cc(-c2cccc3ccccc23)sc1C(=O)N1CCC(CO)CC1 |
| 2.78 | 0.3 | > 10 | > 10 | – | – | Cc1sc(-c2cccc3ccccc23)nc1C(=O)N1CCOCC1 |
| 0.129 to 0.315 | 0.8 | > 10 | > 10 | – | – | O=C(c1csc(-c2cccc(Cl)c2Cl)n1)N1CC2CC1CO2 (stereo not given) |
| 4.6 | 0.1 | > 10 | > 10 | – | – | O=C(c1csc(-c2ccccc2Cl)n1)N1CCOCC1 |
| 1.8 to 3.53 | 0.7 | > 10 | > 10 | – | – | Cn1cc(-c2cccc3ccccc23)nc1C(=O)N1CCC(CO)CC1 |
| 1.27 to 2.4 | 0.3 | > 10 | > 10 | – | – | O=C(c1csc(-c2cccc(Cl)c2F)n1)N1CCOCC1 |
| 0.679 to 0.84 | 0.7 | > 10 | > 10 | – | – | O=C(c1csc(-c2cccc(Cl)c2Cl)n1)N1CCC(O)CC1 |
| 1.87 | 0.4 | > 10 | > 10 | – | – | Cc1nc(-c2cccc3ccccc23)n(C)c1C(=O)N1CCC(CO)CC1 |
| 0.018 to 0.038 | 0.8 | > 10 | > 10 | – | – | O=C(c1nc(-c2cccc(Cl)c2Cl)cs1)N1CCOCC1 |
| 1.52 to 2.27 | 0.6 | > 10 | > 10 | – | – | O=C(c1cnc(-c2cccc3ccccc23)s1)N1CCOCC1 |
| 1.52 | 0.6 | > 10 | > 10 | – | – | Cc1sc(-c2cccc(Cl)c2Cl)nc1C(=O)N1CCOCC1 |
| 0.766 to 1.17 | 0.6 | > 10 | > 10 | – | – | O=C(c1csc(-c2cccc3ccccc23)n1)N1CCOCC1 |
| 0.501 to 0.705 | 0.7 | > 10 | > 10 | – | – | Cc1cccc(-c2nc(C(=O)N3CCOCC3)cs2)c1C |
| 4.1 to 10 | 0.3 | > 10 | > 10 | – | – | O=C(c1nnn(-c2cccc3ccccc23)n1)N1CCC(CO)CC1 |
| 3.1 to 3.7 | 0.3 | > 10 | > 10 | – | – | O=C(c1csc(-c2cccc(Cl)c2Cl)n1)N1CCCCC1 |
